SIRT5 inh – SIRT5 desuccinylase inhibitors, primary screen, biochemical, fluorescence imaging, single point, set 5; NAD-dependent protein deacylase sirtuin-5, mitochondrial (Homo sapiens), Q9NXA8; Purified SirT5, succinyl-peptide AMC, trypsin-coupled fluorescence; inhibition, % at 15 µM; 330,000 tested, 1.1% active; AID 652115, 2013; in the data active = inhibition above about 15%
Target sequence (Q9NXA8 whole entry, looked up): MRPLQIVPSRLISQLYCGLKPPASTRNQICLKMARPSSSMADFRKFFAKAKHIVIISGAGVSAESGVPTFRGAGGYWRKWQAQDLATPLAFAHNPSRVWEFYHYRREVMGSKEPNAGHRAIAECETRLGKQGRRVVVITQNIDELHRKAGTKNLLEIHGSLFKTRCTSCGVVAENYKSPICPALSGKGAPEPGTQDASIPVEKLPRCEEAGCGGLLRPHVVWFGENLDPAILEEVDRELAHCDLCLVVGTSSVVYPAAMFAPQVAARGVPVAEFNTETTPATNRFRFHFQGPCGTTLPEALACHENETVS
FGF22 binding – binders of human FGF22 protein, primary screen, FGF22 synaptogenesis inhibitor project, biophysical, thermal shift, single point. recombinant FGF22 thermal shift, SYPRO orange fluorescence; percent of sucrose octasulfate shift, DMSO zero. AID 651658, 2012. 340,000 tested, 1.5% active. Fibroblast growth factor 22 (Homo sapiens), Q9HCT0. activity (Tm shift, normalised), % at 9.99 µM;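 active = mean Tm shift, scaled 0 neutral to 100 positive control, at about 1.3% or above, every replicate too, limit read from the data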
Target sequence (Q9HCT0 whole entry, looked up): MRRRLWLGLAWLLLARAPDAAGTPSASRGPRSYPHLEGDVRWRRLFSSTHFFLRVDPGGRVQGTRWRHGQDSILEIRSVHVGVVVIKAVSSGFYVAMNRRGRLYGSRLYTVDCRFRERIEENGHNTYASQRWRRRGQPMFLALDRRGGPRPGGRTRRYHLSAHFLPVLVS
E-selectin induc – E-selectin induction in HUVECs, primary screen, imaging, HUVEC, immunofluorescence imaging, single point; P16581; normalized: neutral wells 0, TNF-alpha wells 100; AID 686992, 2013; 260,000 tested, 0.37% active; activation, % at 7.58 µM;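 active = mean E-selectin-positive cell signal at least 10% of the positive control, reached in at least 60% of replicates, without over 20% cell loss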
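Material: HUVEC primary endothelial cells; Amount: 3,000 cells per well; Dosing: single concentration; Medium: EGM-2 growth medium on 0.1% gelatin-coated wells; Read-out basis: percent E-selectin-positive cells; Signal: immunofluorescence imaging; Control set: TNF-alpha, DMSO.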
C2C12 statin – suppressors of statin myotoxicity in C2C12 myotubes, primary screen, cell-based, single point, plate reader; C2C12 myotubes + simvastatin, ATP luminescence, 48 h; scaled: DMSO 0, geranylgeraniol control 100; rescue of ATP level, % at 7.49 µM; 330,000 tested, 0.78% active; AID 602340, 2012;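 active = mean ATP rescue above about 67%, or every replicate alone reaching that limit, limit read from the data, passing the limit was not always enough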;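 also: myotubes were challenged with 10 µM simvastatin during compound exposure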
Ecoli rRNA inh – reduced GFP signal of wild-type E. coli, primary screen, bacterial rRNA inhibitor project, GFP/RFP fluorescence, OD600, single point; E. coli WT GFP vs humanized-ribosome RFP mutants, 24 h; active compounds read low; DMSO median 0, no signal -100; 350,000 tested, 1.6% active; GFP signal change (wild-type ribosome), % (test concentration not listed); AID 720706, 2013;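 active = significant combined selectivity score with lowered wild-type GFP, culture density cut under 30%, mutant RFP and density less affected; inactive = any of these conditions unmet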
FN deposit inh – inhibitors of fibronectin matrix deposition, primary screen, AH1F cells, Alexa488-fibronectin fluorescence, plate reader; inhibition, % at 12.6 µM; AH1F fibroblasts, overnight; 350,000 tested, 0.086% active;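 active = mean inhibition across replicates of 30% or more, regardless of how many single replicates reach that level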
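Material: AH1F fibroblast monolayer depositing Alexa488-labelled fibronectin into matrix / Amount: 10000 AH1F cells per well / Signal: fluorescence 485/525 nm / Medium: DMEM, 2% serum / Compound: single dose, pinned / Incubation: 1 h cell adhesion before compound, then overnight fibronectin incubation / Reagent: Alexa488-FN, 24 nM final / Read-out: inhibition of fibronectin deposition signal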
A number is an active result; i = inactive; ? = inconclusive; nt = no result shown. Rows were chosen to be rich in hits. Some 4% of all compounds tested hit in one or more screens of this group.

SMILES	SIRT5 inh	FGF22 binding	E-selectin induc	C2C12 statin	Ecoli rRNA inh	FN deposit inh
Cc1ccc(S(=O)(=O)Nc2ccc3c(c2)C(=O)N([C@@H](C)CO)C[C@H](C)[C@H](CN(C)Cc2ccc(C(=O)Nc4ccccc4N)cc2)O3)cc1	nt	i	i	?	i	nt
O=C(C=C=Nc1ccccc1)C(=O)N=C=Cc1ccccc1	i	i	i	i	-30.7	i
COc1cc(Nc2ncc3c(n2)CCN(C(=O)Nc2ccc(C(C)C)cc2)C3)cc(OC)c1OC	18.3	i	i	i	i	i
C[C@H]1CN([C@@H](C)CO)C(=O)c2cccc(NC(=O)NC3CCCCC3)c2O[C@@H]1CN(C)Cc1ccc(C(=O)O)cc1	25	i	nt	i	i	nt
Cc1cccc(S(=O)(=O)N2CCCCN3[C@@H](CO)[C@H](c4ccc(-c5ccccc5)cc4)[C@@H]3C2)c1	22.4	i	nt	nt	nt	nt
Cc1ccc(SCCNC(=S)Nc2cc(C)ccc2C)cc1	nt	nt	nt	73	nt	nt
CC1CN(C(=O)c2ccccc2Nc2ccc(SC(F)F)cc2)CC(C)O1 (centres undefined)	i	44	nt	nt	i	i
CCCC#Cc1ccc2c(c1)O[C@H](CN(C)C(=O)C1CCC1)[C@H](C)CN([C@H](C)CO)S2(=O)=O	i	i	i	i	i	i
COC(=O)COC(=O)c1ccccc1NC(=O)c1ccccc1	i	i	i	nt	i	i
O=C(C[C@@H]1C[C@@H]2c3cc(NS(=O)(=O)c4ccc(F)cc4)ccc3O[C@@H]2[C@@H](CO)O1)NCc1ccc(-c2ccccc2)cc1	i	nt	nt	i	nt	nt
c1ccc(-n2c(SCc3nc(-c4cccs4)no3)nnc2-c2ccco2)cc1	i	i	nt	nt	-22	nt
CCN(CC(=O)Nc1cc(Cl)ccc1C)C(=O)COc1ccccc1F	i	44	nt	nt	i	i
C/C=C/c1ccc([C@H]2[C@@H](CO)N(C(C)=O)[C@@H]2CNC(=O)CC2CC2)cc1	i	i	i	i	i	i
CCc1nc2ccc(C(=O)N(CC)CCN(C)C)cn2c1N(CC)C(=O)NCCc1ccccc1	29	i	i	i	i	i
COc1ccc2c3c(n(C)c2c1)[C@H](CO)N(Cc1cccc(F)c1)CC31CCN(C(=O)Cc2ccccc2)CC1	i	nt	i	nt	i	i
C[C@@H]1CN([C@@H](C)CO)C(=O)c2cc(NC(=O)Cc3cn(C)c4ccccc34)ccc2O[C@H]1CN(C)S(=O)(=O)c1cccs1	i	i	nt	111.2	i	nt
CCOC(=O)c1ccc(S(=O)(=O)N2CCN(C(=O)c3nn(C)c(=O)c4ccccc34)CC2)cc1	i	43.1	nt	nt	i	i
Cc1ccc(S(=O)(=O)N(C)CCCC(=O)NC(C)(C)C)cc1	i	i	nt	i	i	i
Cc1cc(C)nc(N(C#N)Cc2ccccc2C)n1	i	i	i	nt	i	i
Cc1ccc(S(=O)(=O)N[C@@H]2C=C[C@H](CC(=O)NCc3ccccc3F)O[C@@H]2CO)cc1	i	i	i	i	i	nt
CC(C)OCCCN1CN(S(=O)(=O)c2ccc(Cl)cc2)c2nc3ccccc3nc21	i	nt	nt	i	i	nt
C[C@H](CO)N1C[C@H](C)[C@H](CN(C)S(=O)(=O)c2cn(C)cn2)Oc2c(NC(=O)c3cnccn3)cccc2C1=O	i	i	i	nt	i	i
COCC#Cc1ccc2c(c1)O[C@@H](CN(C)S(=O)(=O)c1ccc(F)cc1)[C@@H](C)CN([C@H](C)CO)S2(=O)=O	i	i	i	i	i	nt
CCN(CC)C(=O)C1CCCN(Cc2ccc3ccccc3c2)C1 (centres undefined)	46.5	i	nt	i	i	i
CCCCn1c(O)c(N=NC(=O)c2ccncc2)c2cc(Br)ccc21	i	44.4	nt	nt	i	i
SMILES	SIRT5 inh	FGF22 binding	E-selectin induc	C2C12 statin	Ecoli rRNA inh	FN deposit inh
C[C@H]1CN([C@@H](C)CO)C(=O)c2cc(C#Cc3cccnc3)cnc2O[C@@H]1CN(C)C(=O)CN(C)C	i	i	i	i	i	nt
CN1CCN(C(=O)C[C@@H]2C[C@@H]3c4cc(NC(=O)NC5CCCC5)ccc4O[C@@H]3[C@H](CO)O2)CC1	i	i	i	i	i	i
Cn1c(=O)n(Cc2ccccc2F)c(=O)c2c1nc1n2CCN1Cc1ccco1	i	43	i	i	i	i
Cn1c(SCc2cccc(F)c2)nnc1-c1ccncc1	15.3	i	i	i	i	i
O=C1c2cccc3c(N4CCCCC4)ccc(c23)C(=O)N1c1cccc(O)c1	i	43.7	i	nt	i	i
Cc1sc2nc(SCC(=O)N3CCOCC3)[nH]c(=O)c2c1C	i	i	i	i	i	i
CC(=O)Nc1ccc(NC(=O)CSc2nnc(-c3ccco3)o2)cc1	i	43.6	i	i	i	i
CN(CC(=O)Nc1ccccc1Cl)C(=O)COC(=O)c1ccc(Cl)nc1	i	i	i	i	i	i
C[C@@H]1CN([C@H](C)CO)C(=O)c2cc(NC(=O)CCCCCC(=O)Nc3ccccc3N)ccc2O[C@@H]1CN(C)Cc1ccc(C(F)(F)F)cc1	i	nt	i	nt	i	nt
FC(F)(F)c1cnc(C(c2ccccn2)c2ncn[nH]2)c(Cl)c1 (centres undefined)	i	i	nt	nt	i	i
CN(C)C(=O)c1cccc(-c2ccc([C@H]3[C@H](CO)N4CCCCN(S(C)(=O)=O)C[C@@H]34)cc2)c1	i	i	i	i	i	nt
COc1ccccc1C(=O)Nc1ccc2c(c1)nc1n2CCN(C2CCCCC2)C1	i	i	nt	i	-18	i
CCOc1cc(/C=C2\SC(=N)N(c3nonc3N)C2=O)ccc1OCCN1CCOCC1	i	1.5	nt	nt	i	i
C[C@@H]1CN([C@H](C)CO)C(=O)Cc2cc(NC(=O)Nc3cccc4ccccc34)ccc2O[C@@H]1CN(C)Cc1ccc(C(=O)Nc2ccccc2N)cc1	i	nt	i	nt	i	nt
Cc1cc(/C=C2/SC(=S)N(c3ccc([N+](=O)[O-])cc3)C2=O)c(C)n1-c1cccnc1	i	43.4	nt	nt	i	i
COc1ccc(-c2ccc3c(c2)O[C@H](CN(C)C(C)=O)[C@H](C)CN([C@@H](C)CO)S3(=O)=O)cc1	i	i	i	i	i	i
Cc1cc(OCC(=O)N2CCc3ccccc3C2)c(C)cc1Br	i	18.1	i	i	i	i
Cc1ccc(N(C(=O)c2ccccn2)C2(C(=O)NC3CCCC3)CCCCC2)cc1	nt	nt	nt	i	nt	i
CC(C)C#Cc1ccc2c(c1)O[C@@H](CN(C)Cc1cncnc1)[C@H](C)CN([C@@H](C)CO)S2(=O)=O	i	i	i	i	i	i
Cc1occc1-c1n[nH]c(=S)n1C	i	43.2	i	nt	i	i
CC(=Cc1ccccc1)C=C1SC(=S)N(CCCC(=O)Nc2ccc(C(=O)O)c(O)c2)C1=O	60.2	2.6	nt	i	i	i
CCOc1ccc(Nc2nc3cc(S(=O)(=O)CC)ccc3o2)cc1	18	i	i	i	i	i

Screening data: PubChem BioAssay, Broad Institute
